Experimental data of several laboratories.
ADRA1A: Alpha-1A adrenergic receptor (ADRA1A, Homo sapiens, UniProt P35348)
SQLE: Squalene monooxygenase (SQLE, Homo sapiens, UniProt Q14534)

| Structure (SMILES) | target | test | measurement | value |
| --- | --- | --- | --- | --- |
| NC(=O)c1ccc[n+]([C@@H]2O[C@H](COP(=O)([O-])OP(=O)(O)OC[C@H]3O[C@@H](n4cnc5c(N)ncnc54)[C@H](O)[C@@H]3O)[C@@H](O)[C@H]2O)c1 | Dihydrolipoyl dehydrogenase, mitochondrial (DLD, Homo sapiens, UniProt P09622, K430Q) | binding, SPR | Kd | 1.14 µM |
| Nc1ccn(C[C@@H](CO)OCP(=O)(O)O)c(=O)n1 | Solute carrier family 22 member 6 (SLC22A6, Homo sapiens, UniProt Q4U2R8, S231A) | transporter uptake, inhibitor, fluorescence | IC50 | 344 µM |
| Cc1cc2nc3c(=O)[nH]c(=O)nc-3n(C[C@H](O)[C@H](O)[C@H](O)COP(=O)(O)OP(=O)(O)OC[C@H]3O[C@@H](n4cnc5c(N)ncnc54)[C@H](O)[C@@H]3O)c2cc1C | Dihydrolipoyl dehydrogenase, mitochondrial (DLD, Homo sapiens, UniProt P09622) | binding, SPR | Kd | 1.27 µM |
| CN(C)C(=O)c1cc2cnc(Nc3ccc(C(=O)NCCCCCCOc4cccc5c4C(=O)N(C4CCC(=O)NC4=O)C5=O)cc3)nc2n1C1CCCC1 (centres unmarked) | High affinity nerve growth factor receptor (NTRK1, Homo sapiens, UniProt P04629) | binding, competition with immobilised ligand | Kd | < 0.2 µM |
| O=C[C@H](O)[C@@H](O)[C@H](O)[C@H](O)COP(=O)(O)O | Hexokinase HKDC1 (Homo sapiens, UniProt Q2TB90) | enzyme activity, inhibitor, absorbance | Ki | > 1000 µM |
| Cc1cc(Oc2ncccc2CN2CCN(C(c3ccccc3)c3ccccc3)CC2)ccc1-c1c(C)c(=O)[nH]c(=O)n1C | ADRA1A | ligand displacement, radioligand | Ki | 0.885 µM |
| O=C(O)[C@H]1O[C@@H](Oc2cc3oc(-c4ccccc4)cc(=O)c3c(O)c2O)[C@H](O)[C@@H](O)[C@@H]1O | SQLE | enzyme activity, inhibitor | Ki | 1.75 µM |
| Cc1ccc(N2CCN(Cc3cccnc3Oc3ccc(-c4c(C)c(=O)[nH]c(=O)n4C)c(C)c3)CC2)cc1C | ADRA1A | ligand displacement, radioligand | Ki | 3.42 µM |
| CC(C)C[C@H](NC(=O)[C@H](Cc1ccccc1)NC(=O)c1cnccn1)B(O)O | ATP-dependent Clp protease proteolytic subunit, mitochondrial (CLPP, Homo sapiens, UniProt Q16740) | binding | Kd | 45 µM |
| Cc1cc(Oc2ncccc2CN2CCN(c3ccccc3C#N)CC2)ccc1-c1c(C)c(=O)[nH]c(=O)n1C | ADRA1A | ligand displacement, radioligand | Ki | 1.21 µM |
| CC(=O)c1ccc2c(c1)N(CCCN1CCC(CCO)CC1)c1ccccc1S2 | SQLE | enzyme activity, inhibitor | Ki | 0.68 µM |
